According to paper PMC4136711 (Journal of Medicinal Chemistry, 2014):

Columns and labels:
SETD8 = biological target: T1, SETD8 (Homo sapiens, UniProt Q9NQR1); format: binding
T1 sequence (Q9NQR1 257-378 limits assumed): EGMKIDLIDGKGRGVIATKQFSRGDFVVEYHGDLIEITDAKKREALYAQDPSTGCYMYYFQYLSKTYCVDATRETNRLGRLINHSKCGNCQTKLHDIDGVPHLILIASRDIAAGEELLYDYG

PRC2 complex = PRC2 complex (Homo sapiens, UniProt Q15910); assay: Selectivity assay; format: biochemical; settings: read-out: estimated IC50 PRC2
Outline: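 Tritium-labelled methyl transfer from 3H-SAM to peptide substrate, with substrates near their Km values for the enzyme. Test compound ranged from 100 nM to 100 μM. Reactions were quenched with 7.5 M guanidine hydrochloride, diluted in 20 mM Tris pH 8.0, and captured on FlashPlates for 1 h before counting CPM. The no-compound signal defined 100% activity and the no-enzyme signal defined 0%.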

L3MBTL1 = L3MBTL1 (Homo sapiens, UniProt Q9Y468); settings: methyllysine reader protein
Chain of L3MBTL1 (Q9Y468 whole entry, species assumed): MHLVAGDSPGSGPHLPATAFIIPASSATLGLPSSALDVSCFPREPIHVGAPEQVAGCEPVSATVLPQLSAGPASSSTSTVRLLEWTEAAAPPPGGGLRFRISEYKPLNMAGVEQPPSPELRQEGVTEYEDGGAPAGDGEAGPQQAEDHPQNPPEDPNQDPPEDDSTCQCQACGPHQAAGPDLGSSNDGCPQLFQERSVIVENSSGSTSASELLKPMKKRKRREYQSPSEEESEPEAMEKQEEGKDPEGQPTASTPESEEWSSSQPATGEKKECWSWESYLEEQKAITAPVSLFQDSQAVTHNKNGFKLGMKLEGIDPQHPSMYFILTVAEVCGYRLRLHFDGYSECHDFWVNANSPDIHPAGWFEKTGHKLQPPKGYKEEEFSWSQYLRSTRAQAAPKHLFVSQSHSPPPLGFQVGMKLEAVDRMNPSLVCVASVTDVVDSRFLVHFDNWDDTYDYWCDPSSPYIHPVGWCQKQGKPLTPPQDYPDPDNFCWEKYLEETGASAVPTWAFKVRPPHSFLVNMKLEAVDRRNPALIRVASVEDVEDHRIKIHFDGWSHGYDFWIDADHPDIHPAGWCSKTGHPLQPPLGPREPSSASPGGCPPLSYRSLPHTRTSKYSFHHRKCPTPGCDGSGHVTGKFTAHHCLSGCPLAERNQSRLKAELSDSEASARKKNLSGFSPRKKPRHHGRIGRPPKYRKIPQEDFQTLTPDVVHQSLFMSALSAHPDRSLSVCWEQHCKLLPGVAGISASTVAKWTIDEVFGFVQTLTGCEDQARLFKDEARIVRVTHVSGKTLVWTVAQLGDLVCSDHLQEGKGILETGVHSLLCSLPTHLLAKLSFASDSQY

Chain of PRC2 complex (Q15910 whole entry): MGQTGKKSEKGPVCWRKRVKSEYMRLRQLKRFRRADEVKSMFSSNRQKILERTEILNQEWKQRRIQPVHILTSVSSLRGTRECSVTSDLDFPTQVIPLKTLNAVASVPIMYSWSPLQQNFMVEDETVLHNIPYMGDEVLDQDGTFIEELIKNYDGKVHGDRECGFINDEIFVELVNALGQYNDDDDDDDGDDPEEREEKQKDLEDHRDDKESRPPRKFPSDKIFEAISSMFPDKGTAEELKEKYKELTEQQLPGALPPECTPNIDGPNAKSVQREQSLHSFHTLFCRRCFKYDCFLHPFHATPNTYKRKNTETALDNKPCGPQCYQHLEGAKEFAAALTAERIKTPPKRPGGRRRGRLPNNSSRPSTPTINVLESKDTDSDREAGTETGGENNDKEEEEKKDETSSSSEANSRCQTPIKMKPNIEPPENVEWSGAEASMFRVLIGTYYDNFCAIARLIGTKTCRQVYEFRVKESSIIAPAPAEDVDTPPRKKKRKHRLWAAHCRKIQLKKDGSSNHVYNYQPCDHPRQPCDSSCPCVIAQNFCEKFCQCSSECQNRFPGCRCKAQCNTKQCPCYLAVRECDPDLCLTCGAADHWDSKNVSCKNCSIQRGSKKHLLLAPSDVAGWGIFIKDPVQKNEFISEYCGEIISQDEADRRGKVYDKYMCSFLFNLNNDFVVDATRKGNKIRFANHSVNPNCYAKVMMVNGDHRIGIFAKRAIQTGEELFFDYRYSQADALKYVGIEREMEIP
Chain of PRC2 complex (O75530 whole entry partner): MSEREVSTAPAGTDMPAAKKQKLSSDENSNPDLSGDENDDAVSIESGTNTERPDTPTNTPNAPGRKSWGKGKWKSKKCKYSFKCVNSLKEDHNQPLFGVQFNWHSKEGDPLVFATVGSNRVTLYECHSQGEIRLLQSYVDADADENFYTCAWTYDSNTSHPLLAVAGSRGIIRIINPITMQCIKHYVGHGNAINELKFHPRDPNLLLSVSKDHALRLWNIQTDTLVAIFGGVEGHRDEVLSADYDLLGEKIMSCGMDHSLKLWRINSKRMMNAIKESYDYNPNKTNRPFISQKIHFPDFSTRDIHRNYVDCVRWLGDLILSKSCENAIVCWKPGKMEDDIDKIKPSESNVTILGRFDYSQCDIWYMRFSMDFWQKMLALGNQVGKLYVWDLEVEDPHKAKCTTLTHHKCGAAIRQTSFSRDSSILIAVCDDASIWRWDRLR
Chain of PRC2 complex (Q15022 whole entry partner): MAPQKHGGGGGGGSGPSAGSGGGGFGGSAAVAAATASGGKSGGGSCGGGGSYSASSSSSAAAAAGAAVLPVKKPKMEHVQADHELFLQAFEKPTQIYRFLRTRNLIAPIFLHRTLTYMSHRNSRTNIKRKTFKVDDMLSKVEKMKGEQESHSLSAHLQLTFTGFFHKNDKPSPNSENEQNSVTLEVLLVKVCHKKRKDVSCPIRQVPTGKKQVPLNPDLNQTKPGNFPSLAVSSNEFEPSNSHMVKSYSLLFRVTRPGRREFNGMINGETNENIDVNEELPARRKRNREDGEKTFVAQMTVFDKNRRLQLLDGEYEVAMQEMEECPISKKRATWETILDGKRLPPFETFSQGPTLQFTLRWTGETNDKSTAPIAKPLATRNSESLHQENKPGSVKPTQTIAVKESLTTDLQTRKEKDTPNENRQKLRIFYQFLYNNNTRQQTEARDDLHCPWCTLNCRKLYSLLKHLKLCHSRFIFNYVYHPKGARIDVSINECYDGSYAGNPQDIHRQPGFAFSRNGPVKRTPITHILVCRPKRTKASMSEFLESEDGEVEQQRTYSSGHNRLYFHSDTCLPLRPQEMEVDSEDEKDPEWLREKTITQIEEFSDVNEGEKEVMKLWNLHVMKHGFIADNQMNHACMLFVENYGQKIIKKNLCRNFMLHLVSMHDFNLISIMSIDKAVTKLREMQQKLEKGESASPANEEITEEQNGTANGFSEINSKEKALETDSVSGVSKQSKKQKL

Row | SMILES | Displacement of FITC-labeled H4K20me peptide (FP), in words (SETD8) | potency estimated from few doses (PRC2 complex) | Activity for L3MBTL1 (L3MBTL1)
1 | COc1cc2nc(N3CCCC3)nc(N(C)CCCCCN3CCCC3)c2cc1OC [Compound 14, 6,7-Dimethoxy-N-methyl-2-(pyrrolidin-1-yl)-N-(5-(pyrrolidin-1-yl)pentyl)quinazolin-4-amine] | did not displace the peptide |  | 
2 | COc1cc2nc(N3CCCC3)nc(NCCCCCN3CCCC3)c2cc1OC [Compound 1, 6,7-Dimethoxy-2-(pyrrolidin-1-yl)-N-(5-(pyrrolidin-1-yl)pentyl)quinazolin-4-amine] |  | > 50 µM | no appreciable activity
